Only some compounds are listed: those with a hit (about 4.7% of all), similar ones and a draw of the others.
IMP-1 inh: inhibitors of Pseudomonas aeruginosa IMP-1 metallo-beta-lactamase. inhibition, % at 5.6 µM. purified IMP-1, nitrocefin hydrolysis, epi-absorbance fluorescence. 290,000 compounds, 0.45% hits;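 active = inhibition above the mean plus 3 SD of all compounds in the same screening run, cut at about 4.5% in these data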;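 note: 0% = IMP-1 with DMSO and 100% = DMSO wells lacking enzyme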
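System: purified IMP-1; amount: IMP-1 0.2 nM before substrate addition; compound: single dose, 5.6 µM; times: 25 °C, 15 min preincubation, 25 min reaction; signal: Epi-absorbance via hydrolysed-nitrocefin quenching of white-plate fluorescence, 480/530 nm, EDTA stop; benchmarks: DMSO with and without IMP-1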
Mdm2 MdmX PPI: human Mdm2/MdmX binding inhibition; O15151+Q00987; SaOS-2 split-luciferase Mdm2/MdmX complementation, luminescence; inhibition, % at 8 µM; 330,000 compounds, 3% hits; AID 485346;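 active = inhibition of at least 50% at 8 µM in the primary screen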
Target sequence (O15151 whole entry, looked up): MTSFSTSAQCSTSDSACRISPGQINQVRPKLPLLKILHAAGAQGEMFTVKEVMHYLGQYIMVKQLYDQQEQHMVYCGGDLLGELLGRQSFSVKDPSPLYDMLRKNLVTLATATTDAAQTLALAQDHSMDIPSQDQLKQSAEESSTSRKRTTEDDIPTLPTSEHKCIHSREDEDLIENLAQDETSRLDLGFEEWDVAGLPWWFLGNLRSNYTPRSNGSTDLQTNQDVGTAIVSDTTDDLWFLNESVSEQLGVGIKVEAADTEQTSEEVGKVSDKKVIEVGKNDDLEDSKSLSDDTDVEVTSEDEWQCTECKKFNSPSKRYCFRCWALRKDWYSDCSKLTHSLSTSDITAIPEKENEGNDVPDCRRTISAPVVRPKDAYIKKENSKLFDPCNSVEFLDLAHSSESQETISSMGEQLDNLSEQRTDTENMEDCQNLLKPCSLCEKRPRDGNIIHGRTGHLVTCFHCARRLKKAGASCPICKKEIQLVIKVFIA
Target sequence (Q00987 whole entry, looked up): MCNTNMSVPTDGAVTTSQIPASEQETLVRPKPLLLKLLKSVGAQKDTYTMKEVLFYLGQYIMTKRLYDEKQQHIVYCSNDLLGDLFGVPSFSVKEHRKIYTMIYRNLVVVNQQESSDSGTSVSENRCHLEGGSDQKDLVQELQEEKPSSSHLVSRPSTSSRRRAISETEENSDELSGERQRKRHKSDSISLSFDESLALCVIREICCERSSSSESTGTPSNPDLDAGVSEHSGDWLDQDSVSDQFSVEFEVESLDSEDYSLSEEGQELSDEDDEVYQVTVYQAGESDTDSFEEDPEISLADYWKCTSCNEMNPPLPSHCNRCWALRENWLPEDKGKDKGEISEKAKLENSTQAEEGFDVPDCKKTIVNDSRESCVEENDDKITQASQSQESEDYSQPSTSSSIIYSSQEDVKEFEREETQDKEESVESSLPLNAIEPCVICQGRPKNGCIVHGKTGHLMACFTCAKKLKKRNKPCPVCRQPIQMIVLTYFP
Jurkat NFkB inh: lowers PMA/ionomycin-induced NF-kB signal in Jurkat cells; inhibition, % at 4 µM; PMA/ionomycin-induced NF-kB luciferase reporter, luminescence; 330,000 compounds, 0.53% hits; AID 435003; in the data active = inhibition above about 50%
aSyn UTR inh: MLPCN primary screen, SNCA 5' untranslated region. 300,000 compounds, 0.82% hits. AID 1813. inhibition, % (tested at 7.5 µM). alpha-synuclein 5'UTR reporter, inhibitor activity; in the data active = inhibition above about 60%;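 note: H4 neuroglioblastoma cells stably carrying SNCA 5'UTR luciferase fusion; 0% = DMSO wells and 100% = positive control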
697 NFkB inh: lowers PMA/ionomycin-induced NF-kB signal in 697 B cells; 697 B-cell NF-kB luciferase reporter, 16 h; inhibition, % at 4 µM; 330,000 compounds, 0.33% hits; AID 435022; in the data active = inhibition above about 35%
VIM-2 inhibitor: blocks Pseudomonas aeruginosa VIM-2 metallo-beta-lactamase; purified VIM-2, nitrocefin hydrolysis, epi-absorbance fluorescence; inhibition, % at 5.6 µM; 290,000 compounds, 0.89% hits;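 active = inhibition above the mean of all tested compounds plus 3 SD, cutoff set per screening run, cut at about 7.5% in these data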;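 note: red hydrolysis product quenches plate fluorescence so inhibitors raise well fluorescence; 0% = enzyme with DMSO and 100% = DMSO without enzyme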
Active calls of the source: *; . = no result shown.

SMILES	IMP-1 inh	Mdm2 MdmX PPI	Jurkat NFkB inh	aSyn UTR inh	697 NFkB inh	VIM-2 inhibitor
CCN(CC)c1nc2c(c(=O)n(C)c(=O)n2C)n1CC(=O)c1ccccc1	-1	6	13	9	-6	1
CCn1c(SCC(=O)NC2CCCCC2)nnc1-c1cccs1	-1	1	-1	2	3	0
CC(=O)Oc1ccccc1/C=C/c1nc2ccccc2c(=O)o1	-3	28	8	66*	17	-2
CC(=O)Nc1cc(C)nn1-c1nc(C)cc(C)n1	0	-44	6	6	11	9.3*
CCC(=O)Nc1nc2ccccc2n1CCN1CCOCC1	1	5	4	-31	14	-2
O=C(NC(c1ccc(Cl)cc1)c1cc(Cl)c2cccnc2c1O)c1cccnc1 (stereo unspecified)	-3	.	.	98*	.	-3
CC/C(=N\NC(=O)C(N)=O)c1ccccc1O	-3	2	-10	0	27	-4
COC(=O)CSc1nc2cc(C)ccc2cc1C#N	-4	-212	-142	-189	-132	-1
CCOc1cc(C(C(=O)NCC2CCCO2)N(C(=O)Cn2nnc3ccccc32)c2ccc(OC)c(OC)c2)ccc1O (stereo unspecified)	-4	-18	8	-13	16	-2
O=C(NN1C(=O)/C(=C/c2ccc(O)c([N+](=O)[O-])c2)SC1=S)c1ccccc1Cl	6.0*	16	3	-16	11	-1
O=[N+]([O-])c1nn(-c2ccccc2)n(O)c1=NC1CCN(Cc2ccccc2)CC1	-4	-3	-6	76*	-48	-2
CCOC(=O)C1=C(O)/C(=C/c2ccc(-c3ccccc3C(=O)O)o2)SC1=Nc1ccc(OC)cc1	-4	.	.	.	.	11*
Cc1cc(Oc2ccccc2)nc(SCC(=O)Nc2ccc(Cl)cc2Cl)n1	46*	-25	2	11	-17	-5
Cc1ccc(Cl)c2c(N=Nc3ccccc3)c(O)[nH]c12	4.6*	-84	-138	-170	-181	7
Cc1ccc(C)c(S(=O)(=O)N2CCN(c3nc(-c4cccnc4)nc4ccccc34)CC2)c1	.	38	9	.	21	.
Cc1ccc(C)c(N2CCN(S(=O)(=O)c3ccc4c(c3)NC(=O)CS4)CC2)c1	-2	17	9	2	-12	-1
CCCS(=O)(=O)N1CCN=C1SCc1cccc2ccccc12	0	-12	3	26	7	2
O=C(CCCN1C(=O)/C(=C\c2ccccc2)SC1=S)Nc1ccc(C(=O)O)cc1	-2	-6	-11	22	19	-3
Cc1ccc(-n2nc3c(=O)n(CCCC(=O)NCCN4CCN(C)CC4)nc(C)c3c2C)cc1	4.9*	0	18	12	11	2
N#CC1=C(N)Oc2n[nH]c(-c3cccs3)c2C1c1cccs1 (stereo unspecified)	3	34	-4	16	15	8.2*
Cn1c(N2CCOCC2)c(/C=N/OC(=O)c2ccc(F)cc2)c2ccccc21	-2	50	27	73*	28	-4
c1cnc(SCCOc2cccc3ccccc23)nc1	4.8*	-114	-90	-186	-98	-1
Cc1cc(=S)nc(-c2ccccn2)[nH]1	-1	25	-4	11	-7	11*
COC(=O)c1ccc(Oc2cc(C)nc(-n3nc(C)cc3C)n2)cc1	-4	.	.	65*	.	0
O=C(NCCC1=CCCCC1)C1CCN(S(=O)(=O)c2cnc[nH]2)CC1	-3	3	0	13	6	-2
SMILES	IMP-1 inh	Mdm2 MdmX PPI	Jurkat NFkB inh	aSyn UTR inh	697 NFkB inh	VIM-2 inhibitor
CCc1nnc(NC(=O)CSc2nnc(-c3ccccc3O)o2)s1	-5	38	-6	-8	-11	-2
CCOC(=O)C1CCN(C2=NC(=O)/C(=C/c3ccc(Cl)cc3)S2)CC1	4.9*	1	-9	2	-11	1
O=C(NCc1ccccc1F)c1ccc2c(c1)OCCO2	-4	5	-5	-80	-11	0
CCN(CC)CCOC(=O)C(Cc1ccco1)Cc1cccc2ccccc12 (stereo unspecified)	.	17	-12	104*	-24	.
c1ccc(-c2nn3cnnc3c3ccccc23)cc1	-2	25	7	25	-11	11*
O=C(CCCN1C(=O)/C(=C/c2ccc(F)cc2)SC1=S)NC1CCS(=O)(=O)C1 (stereo unspecified)	-1	22	12	6	7	-1
CC(C)c1ccc2c(c1)CCC1C(C)(CN)CCCC21C (stereo unspecified)	-1	.	.	97*	.	-1
Cc1cc(C)c(NC(=O)CSc2nnc(SCC(=O)Nc3c(C)cc(C)cc3C)n2N)c(C)c1	7.2*	6	-13	15	-11	-4
Cc1ccc(C(=O)N/N=C(/CC(=O)c2cccs2)C(F)(F)F)cc1	-3	3	-9	-12	-45	-4
Cc1cc(=O)cc(C)n1-c1ccccc1Br	-3	-12	4	4	6	-1
Cc1ccc2c(c1)c1nc3ccccc3nc1n2CCN1CCOCC1	-3	-21	-55	20	-122	2
Cn1cc(-c2nnc(-c3ccccc3)o2)c2ccccc21	4.9*	-270	-135	-64	-223	0
Cc1ccc2nc(-c3ccc(NC(=O)CCS(=O)(=O)c4ccccc4)cc3)sc2c1	-3	-107	-106	62*	-113	-3
CCCNC(=O)Cn1sc2nc(C)cc(C)c2c1=O	-2	9	-6	2	9	-2
O=C(NCc1ccco1)c1cc2nc(-c3cccs3)cc(C(F)(F)F)n2n1	-5	3	-14	19	-3	8.6*
CN(C)c1ccc(/C=C/c2ccc3ccccc3n2)cc1	2	.	.	89*	.	1
O=C(Nc1nccs1)c1cn2ccccc2n1	-4	23	-42	65*	-56	-3
CC(=O)c1cccc(NC(=O)CN(C)S(=O)(=O)c2ccc3c(c2)CC(C)N3C(C)=O)c1 (stereo unspecified)	-3	29	7	19	10	-7
COc1ccc(NC(=O)C2CCN(S(=O)(=O)c3cccc4nonc34)CC2)c(OC)c1	-2	24	9	19	19	-3
Cc1nc2ccccc2n1S(=O)(=O)c1cc(C(=O)O)ccc1Cl	1	12	-9	-1	6	-1
Cc1cc(NC(=O)c2ccc3c(c2)OCCO3)no1	-3	15	-23	62*	-54	-2
Cn1c2ccc(F)cc2c2nc3ccccc3nc21	-3	-51	-61	-16	-66	7.9*
